Measured values as given in ChEMBL document CHEMBL3804779, “Novel free fatty acid receptor 1 (GPR40) agonists based on 1,3,4-thiadiazole-2-carboxamide scaffold” (Bioorg Med Chem, 2016).

Legend:
[1] = target: Free fatty acid receptor 1 (Homo sapiens, UniProt O14842); assay: Agonist activity at human GPR40 expressed in CHO cells by calcium influx assay; assay type: functional, cell-based
Summary of the method: (§1)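 CHO cells stably expressing the receptor (GPR40, GPR41, GPR43 or GPR120) plated 24 h before assay and loaded with calcium dye for 1 h. Calcium flux read on FLIPR Tetra. Agonist response taken as maximum fluorescence change over baseline. Concentration-response curves fitted for EC50. GW9508 run as positive control.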

[2] = Half life in mouse plasma at 1 uM by LC-MS/MS analysis; assay type: ADME
Summary of the method: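 Compound at 1 uM (1% DMSO final) incubated in mouse plasma at 37 °C with shaking. Five time points sampled over 120 min, each quenched with acetonitrile and centrifuged. Supernatant analysed by LC-MS/MS for percentage remaining and T1/2. Verapamil and propantheline used as references.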

[3] = Protein binding in mouse plasma at 1 uM after 5 hrs by HPLC-MS/MS analysis; assay type: ADME, cell-free; conditions: read-out: PPB (converted)
Summary of the method: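 Equilibrium dialysis (MWCO 12-14 kDa) of mouse plasma spiked at 1 uM (1% solvent final) against PBS pH 7.4, 37 °C, orbital shaking, 5 h, in quadruplicate. Chamber samples matrix-matched, precipitated with acetonitrile and analysed by HPLC-MS/MS. % bound = (1 − buffer/plasma peak area) × 100. Recovery checked against an undialyzed standard. Verapamil used as reference.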

[4] = Metabolic stability in BALB/c mouse liver microsomes at 2 uM after 40 mins by HPLC analysis; assay type: ADME
Summary of the method: (§2)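 BALB/c male mouse liver microsomes (pooled, perfused livers) at 0.42 mg protein/ml in 100 mM phosphate buffer pH 7.4 with MgCl2 and an NADPH-regenerating system. Compound at 2 uM (1.6% solvent final) incubated at 37 °C in duplicate. Five time points over 40 min, quenched with acetonitrile and read by HPLC-MS/MS. Controls lacked NADPH. kel from ln(AUC) vs time regression; T1/2 = 0.693/kel; CLint scaled per mg microsomal protein.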

[5] = Distribution coefficient, log D of the compound at pH 7.4 by LC-MS/MS analysis; assay type: physicochemical; conditions: octanol/water
Summary of the method: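 Shake-flask partitioning between n-octanol and PBS, run in duplicate. Compound added from 10 mM DMSO stock to pre-equilibrated phases, shaken 1 h and separated by centrifugation. Each phase diluted and quantified by LC-MS/MS. D calculated from peak areas corrected for dilution (100·So/Sp). Reference compound included.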

[6] = Intrinsic clearance in BALB/c mouse liver microsomes at 2 uM after 40 mins by HPLC analysis; assay type: ADME; conditions: read-out: CLH; summary of the method: as §2
hERG (KCNH2) [7] = target: T1, hERG (KCNH2) (Homo sapiens, UniProt Q12809); assay: Inhibition of human ERG expressed in cell membranes at 20 uM after 4 hrs by fluorescence polarization assay; conditions: cell membranes that express human ERG
T1 sequence (Q12809 whole entry): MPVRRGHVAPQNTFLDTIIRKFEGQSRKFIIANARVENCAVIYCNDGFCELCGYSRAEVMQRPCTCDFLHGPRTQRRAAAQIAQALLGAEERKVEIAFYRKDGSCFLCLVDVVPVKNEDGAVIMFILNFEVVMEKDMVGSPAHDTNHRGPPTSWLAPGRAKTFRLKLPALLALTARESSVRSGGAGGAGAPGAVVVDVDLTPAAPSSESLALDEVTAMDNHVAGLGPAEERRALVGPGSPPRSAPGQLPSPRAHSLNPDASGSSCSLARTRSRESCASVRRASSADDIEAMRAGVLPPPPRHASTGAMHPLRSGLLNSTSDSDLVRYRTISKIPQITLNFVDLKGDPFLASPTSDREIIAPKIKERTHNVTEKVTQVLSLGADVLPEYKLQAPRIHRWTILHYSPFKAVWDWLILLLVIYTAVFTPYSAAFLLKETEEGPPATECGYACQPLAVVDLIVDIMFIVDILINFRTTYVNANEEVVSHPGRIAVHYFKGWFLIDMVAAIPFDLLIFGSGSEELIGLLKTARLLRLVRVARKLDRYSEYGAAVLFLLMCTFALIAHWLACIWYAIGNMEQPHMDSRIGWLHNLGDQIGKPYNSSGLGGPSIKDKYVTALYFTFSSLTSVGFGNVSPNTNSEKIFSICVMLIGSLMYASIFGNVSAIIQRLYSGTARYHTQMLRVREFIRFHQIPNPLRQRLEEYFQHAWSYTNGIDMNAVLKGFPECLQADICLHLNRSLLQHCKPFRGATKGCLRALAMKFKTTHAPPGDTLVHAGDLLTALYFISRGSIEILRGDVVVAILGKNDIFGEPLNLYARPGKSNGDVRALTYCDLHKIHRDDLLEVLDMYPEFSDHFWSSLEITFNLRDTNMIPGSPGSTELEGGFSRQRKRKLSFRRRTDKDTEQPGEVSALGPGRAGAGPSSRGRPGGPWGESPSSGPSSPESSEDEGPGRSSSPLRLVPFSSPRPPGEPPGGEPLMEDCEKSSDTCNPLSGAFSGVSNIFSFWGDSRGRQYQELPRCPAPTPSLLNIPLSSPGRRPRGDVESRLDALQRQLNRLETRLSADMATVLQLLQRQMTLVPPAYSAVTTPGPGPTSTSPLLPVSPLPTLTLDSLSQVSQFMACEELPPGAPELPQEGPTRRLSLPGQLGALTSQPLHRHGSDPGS
Summary of the method: (§3)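 Predictor hERG fluorescence polarization kit used per manufacturer's protocol. hERG-containing cell membranes incubated with fluorescent tracer and test compound at 1, 5 or 20 uM for 4 h.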

hERG (KCNH2) [8] = target: T1, hERG (KCNH2); assay: Inhibition of human ERG expressed in cell membranes at 5 uM after 4 hrs by fluorescence polarization assay; conditions: cell membranes that express human ERG; summary of the method: as §3
hERG (KCNH2) [9] = target: T1, hERG (KCNH2); assay: Inhibition of human ERG expressed in cell membranes at 1 uM after 4 hrs by fluorescence polarization assay; conditions: cell membranes that express human ERG; summary of the method: as §3
CYP1A2 = target: T2, CYP1A2 (Homo sapiens, UniProt P05177); assay: Inhibition of CYP1A2 (unknown origin) at 20 uM by P450-glo assay; assay type: ADME
T2 sequence (P05177 whole entry): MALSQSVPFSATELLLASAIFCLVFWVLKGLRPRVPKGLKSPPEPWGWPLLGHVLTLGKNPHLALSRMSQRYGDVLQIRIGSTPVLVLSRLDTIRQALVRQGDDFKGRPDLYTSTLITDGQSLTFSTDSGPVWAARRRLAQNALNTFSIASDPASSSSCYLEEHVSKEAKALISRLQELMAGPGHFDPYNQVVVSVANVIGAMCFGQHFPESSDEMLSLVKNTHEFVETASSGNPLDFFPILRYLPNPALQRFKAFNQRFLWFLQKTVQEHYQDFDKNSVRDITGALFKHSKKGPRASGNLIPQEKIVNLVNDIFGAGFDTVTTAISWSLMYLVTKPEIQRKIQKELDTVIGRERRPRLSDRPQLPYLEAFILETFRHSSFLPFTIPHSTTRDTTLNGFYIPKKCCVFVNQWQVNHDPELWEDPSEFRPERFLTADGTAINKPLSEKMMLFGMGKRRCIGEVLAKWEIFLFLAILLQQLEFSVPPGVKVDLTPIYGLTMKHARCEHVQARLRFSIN
Summary of the method: (§4)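 P450-Glo luminescent assay run per manufacturer's protocol. Each CYP isoform incubated with its luminogenic substrate and test compound at 20 uM (0.25% DMSO final), in quadruplicate. Control membranes without CYP served as baseline.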

CYP2C9 = CYP2C9 (Homo sapiens, UniProt P11712); assay: Inhibition of CYP2C9 (unknown origin) at 20 uM by P450-glo assay; assay type: ADME; summary of the method: as §4
Chain of CYP2C9 (P11712 whole entry): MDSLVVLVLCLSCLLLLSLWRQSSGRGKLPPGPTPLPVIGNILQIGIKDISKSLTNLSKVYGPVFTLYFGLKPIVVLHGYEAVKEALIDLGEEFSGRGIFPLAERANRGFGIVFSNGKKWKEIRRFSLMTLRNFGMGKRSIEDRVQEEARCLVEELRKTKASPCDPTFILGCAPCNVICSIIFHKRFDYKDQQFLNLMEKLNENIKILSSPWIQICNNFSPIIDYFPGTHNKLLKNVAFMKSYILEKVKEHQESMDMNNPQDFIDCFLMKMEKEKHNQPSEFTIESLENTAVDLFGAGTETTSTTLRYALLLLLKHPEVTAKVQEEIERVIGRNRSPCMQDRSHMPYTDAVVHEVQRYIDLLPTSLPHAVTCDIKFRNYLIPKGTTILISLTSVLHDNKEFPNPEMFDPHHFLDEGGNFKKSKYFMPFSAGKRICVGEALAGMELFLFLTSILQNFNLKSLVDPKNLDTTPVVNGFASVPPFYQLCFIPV

CYP2C19 = CYP2C19 (Homo sapiens, UniProt P33261); assay: Inhibition of CYP2C19 (unknown origin) at 20 uM by P450-glo assay; assay type: ADME; summary of the method: as §4
Chain of CYP2C19 (P33261 whole entry): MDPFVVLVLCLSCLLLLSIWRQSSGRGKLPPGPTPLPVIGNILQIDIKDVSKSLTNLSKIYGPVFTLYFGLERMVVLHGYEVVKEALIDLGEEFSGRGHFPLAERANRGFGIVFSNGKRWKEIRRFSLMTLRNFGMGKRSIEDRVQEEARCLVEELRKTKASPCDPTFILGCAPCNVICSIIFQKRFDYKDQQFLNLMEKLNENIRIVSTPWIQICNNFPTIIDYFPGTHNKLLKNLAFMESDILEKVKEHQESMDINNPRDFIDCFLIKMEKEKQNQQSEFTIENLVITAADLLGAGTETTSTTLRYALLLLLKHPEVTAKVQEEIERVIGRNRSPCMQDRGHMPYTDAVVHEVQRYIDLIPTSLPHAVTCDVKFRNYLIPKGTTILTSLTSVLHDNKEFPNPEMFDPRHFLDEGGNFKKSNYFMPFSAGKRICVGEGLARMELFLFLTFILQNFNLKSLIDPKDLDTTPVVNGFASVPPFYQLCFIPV

CYP2D6 = CYP2D6 (Homo sapiens, UniProt P10635); assay: Inhibition of CYP2D6 (unknown origin) at 20 uM by P450-glo assay; assay type: ADME; summary of the method: as §4
Chain of CYP2D6 (P10635 whole entry): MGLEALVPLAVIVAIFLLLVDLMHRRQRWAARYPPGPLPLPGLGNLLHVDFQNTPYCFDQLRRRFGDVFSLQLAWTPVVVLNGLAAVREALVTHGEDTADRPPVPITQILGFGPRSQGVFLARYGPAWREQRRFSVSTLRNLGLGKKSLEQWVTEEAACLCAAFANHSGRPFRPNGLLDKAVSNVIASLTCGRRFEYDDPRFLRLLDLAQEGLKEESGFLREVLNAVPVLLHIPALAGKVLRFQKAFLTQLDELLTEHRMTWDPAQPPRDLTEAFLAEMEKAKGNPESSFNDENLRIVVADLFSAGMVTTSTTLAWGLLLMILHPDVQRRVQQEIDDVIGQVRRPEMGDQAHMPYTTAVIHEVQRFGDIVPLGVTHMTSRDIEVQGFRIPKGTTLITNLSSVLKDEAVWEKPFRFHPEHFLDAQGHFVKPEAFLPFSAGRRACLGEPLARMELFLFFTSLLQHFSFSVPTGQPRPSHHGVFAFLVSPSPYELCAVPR

CYP3A4 = CYP3A4 (Homo sapiens, UniProt P08684); assay: Inhibition of CYP3A4 (unknown origin) at 20 uM by P450-glo assay; assay type: ADME
Chain of CYP3A4 (P08684 whole entry): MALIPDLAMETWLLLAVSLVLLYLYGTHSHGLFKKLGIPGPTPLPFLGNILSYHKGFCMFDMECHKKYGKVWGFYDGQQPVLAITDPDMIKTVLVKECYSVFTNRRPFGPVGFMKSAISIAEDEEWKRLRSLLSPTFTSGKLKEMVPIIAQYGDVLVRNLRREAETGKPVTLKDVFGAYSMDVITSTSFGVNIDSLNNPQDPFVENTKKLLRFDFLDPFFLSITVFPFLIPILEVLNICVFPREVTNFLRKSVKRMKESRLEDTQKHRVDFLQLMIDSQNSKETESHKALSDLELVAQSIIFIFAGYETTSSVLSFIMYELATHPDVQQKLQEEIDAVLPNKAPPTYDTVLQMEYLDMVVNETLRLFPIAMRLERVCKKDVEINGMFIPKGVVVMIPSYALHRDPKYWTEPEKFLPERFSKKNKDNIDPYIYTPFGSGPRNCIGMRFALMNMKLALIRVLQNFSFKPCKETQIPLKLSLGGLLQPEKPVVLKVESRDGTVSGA

[10] = target: T3, Free fatty acid receptor 3 (Homo sapiens, UniProt O14843); assay: Agonist activity at human GPR41 (unknown origin) expressed in CHO cells by calcium influx assay; assay type: functional, cell-based; summary of the method: as §1
T3 sequence (O14843 whole entry): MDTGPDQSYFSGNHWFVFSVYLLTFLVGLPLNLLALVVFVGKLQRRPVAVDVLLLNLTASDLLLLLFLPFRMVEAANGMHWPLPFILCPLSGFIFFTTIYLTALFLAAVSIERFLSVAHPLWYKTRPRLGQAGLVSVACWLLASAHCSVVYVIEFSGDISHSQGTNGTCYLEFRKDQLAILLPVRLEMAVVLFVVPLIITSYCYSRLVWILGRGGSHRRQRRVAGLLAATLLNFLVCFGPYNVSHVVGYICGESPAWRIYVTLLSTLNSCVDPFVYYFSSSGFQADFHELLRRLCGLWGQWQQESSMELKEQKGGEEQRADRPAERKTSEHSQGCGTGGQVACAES

[11] = target: T4, Free fatty acid receptor 2 (Homo sapiens, UniProt O15552); assay: Agonist activity at human GPR43 (unknown origin) expressed in CHO cells by calcium influx assay; assay type: functional, cell-based; summary of the method: as §1
T4 sequence (O15552 whole entry): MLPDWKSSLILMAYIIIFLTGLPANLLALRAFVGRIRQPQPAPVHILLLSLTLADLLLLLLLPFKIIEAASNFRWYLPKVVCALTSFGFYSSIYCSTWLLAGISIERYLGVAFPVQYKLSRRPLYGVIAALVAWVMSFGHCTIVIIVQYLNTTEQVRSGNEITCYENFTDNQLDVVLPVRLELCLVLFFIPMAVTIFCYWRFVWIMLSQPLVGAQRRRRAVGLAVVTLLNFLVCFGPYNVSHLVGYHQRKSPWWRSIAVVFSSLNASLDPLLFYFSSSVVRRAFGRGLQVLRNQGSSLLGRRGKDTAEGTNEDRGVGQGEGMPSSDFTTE

[12] = target: T5, Free fatty acid receptor 4 (Homo sapiens, UniProt Q5NUL3); assay: Agonist activity at human GPR120 (unknown origin) expressed in CHO cells by calcium influx assay; assay type: functional, cell-based; summary of the method: as §1
T5 sequence (Q5NUL3 whole entry): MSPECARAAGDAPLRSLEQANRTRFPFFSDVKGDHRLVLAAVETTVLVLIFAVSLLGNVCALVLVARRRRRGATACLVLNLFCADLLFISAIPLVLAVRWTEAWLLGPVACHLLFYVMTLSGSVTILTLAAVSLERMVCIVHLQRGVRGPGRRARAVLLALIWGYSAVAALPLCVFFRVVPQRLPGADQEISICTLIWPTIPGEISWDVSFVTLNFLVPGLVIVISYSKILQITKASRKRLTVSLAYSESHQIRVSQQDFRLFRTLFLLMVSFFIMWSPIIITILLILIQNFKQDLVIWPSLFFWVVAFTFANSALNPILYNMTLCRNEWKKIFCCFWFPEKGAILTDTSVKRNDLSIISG

Chain of Free fatty acid receptor 1 (O14842 whole entry): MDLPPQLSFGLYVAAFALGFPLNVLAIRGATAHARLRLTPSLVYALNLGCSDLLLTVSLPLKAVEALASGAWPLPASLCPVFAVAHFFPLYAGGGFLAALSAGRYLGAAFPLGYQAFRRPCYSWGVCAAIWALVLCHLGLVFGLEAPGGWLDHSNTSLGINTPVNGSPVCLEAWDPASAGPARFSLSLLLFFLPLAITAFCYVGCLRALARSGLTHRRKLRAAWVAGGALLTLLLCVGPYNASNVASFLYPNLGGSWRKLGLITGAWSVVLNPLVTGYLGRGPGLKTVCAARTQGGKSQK

O=C(O)CCc1ccc(OCc2nnc(C(=O)Nc3ccc(Cl)cc3)s2)cc1
EC50 [1]: 3.69 µM

Cc1ccc(NC(=O)c2nnc(COc3ccc(CCC(=O)O)cc3)s2)cc1
EC50 [1]: 4.3 µM

Cc1cccc(NC(=O)c2nnc(COc3ccc(CCC(=O)O)cc3)s2)c1
EC50 [1]: 1.77 µM

O=C(O)CCc1ccc(OCc2nnc(C(=O)Nc3cccc(Cl)c3)s2)cc1
EC50 [1]: 10.6 µM
half-life at 1 µM [2]: 1.93 h
fraction unbound at 5 h, 1 µM [3]: 0.072
half-life at 2 µM [4]: 0.22 h
logD [5]: 1.46
microsomal CLint at 2 µM [6]: 126 µL/min/mg
inhibition at 4 h, 20 µM (hERG (KCNH2) [7]): 36%
inhibition at 4 h, 5 µM (hERG (KCNH2) [8]): -3%
inhibition at 4 h, 1 µM (hERG (KCNH2) [9]): 1%
inhibition at 20 µM (CYP1A2): 41.9%
inhibition at 20 µM (CYP2C9): 85%
inhibition at 20 µM (CYP2C19): 77.7%
inhibition at 20 µM (CYP2D6): 22.7%
inhibition at 20 µM (CYP3A4): 55.2%

O=C(O)CCc1nnc(C(=O)Nc2ccc(OCc3ccccc3)cc2)s1
EC50 [1]: 17.9 µM

Cc1ccccc1NC(=O)c1nnc(COc2ccc(CCC(=O)O)cc2)s1
EC50 [1]: 1.52 µM

O=C(O)CCc1ccc(OCc2nnc(C(=O)Nc3cccc(F)c3)s2)cc1
EC50 [1]: 1.19 µM

COc1ccc(NC(=O)c2nnc(COc3ccc(CCC(=O)O)cc3)s2)cc1
EC50 [1]: > 10 µM

O=C(O)CCc1nnc(C(=O)Nc2cccc(-c3cccc(Cl)c3)c2)s1
EC50 [1]: 1.69 µM

O=C(O)CCc1ccc(OCc2nnc(C(=O)Nc3ccccc3)s2)cc1
EC50 [1]: 1.06 µM

COc1cccc(NC(=O)c2nnc(COc3ccc(CCC(=O)O)cc3)s2)c1
EC50 [1]: 4.68 µM

O=C(O)CCc1nnc(C(=O)Nc2cccc(-c3ccco3)c2)s1
EC50 [1]: 1.64 µM

O=C(O)CCc1ccc(OCc2nnc(C(=O)Nc3ccc(F)c(F)c3)s2)cc1
EC50 [1]: 0.58 µM
EC50 [10]: > 10 µM
EC50 [11]: > 10 µM
EC50 [12]: > 10 µM

O=C(O)CCc1ccc(OCc2nnc(C(=O)Nc3ccc(F)cc3)s2)cc1
EC50 [1]: 6.64 µM

O=C(O)CCc1ccc(OCc2nnc(C(=O)Nc3ccccc3F)s2)cc1
EC50 [1]: 0.58 µM
EC50 [10]: > 10 µM
EC50 [11]: > 10 µM
EC50 [12]: > 10 µM
half-life at 1 µM [2]: 0.34 h
half-life at 2 µM [4]: 0.115 h
logD [5]: 0.95
microsomal CLint at 2 µM [6]: 241 µL/min/mg
inhibition at 4 h, 20 µM (hERG (KCNH2) [7]): 4%
inhibition at 4 h, 5 µM (hERG (KCNH2) [8]): -7%
inhibition at 4 h, 1 µM (hERG (KCNH2) [9]): 9%
inhibition at 20 µM (CYP1A2): 18.8%
inhibition at 20 µM (CYP2C9): 12.8%
inhibition at 20 µM (CYP2C19): -3.3%
inhibition at 20 µM (CYP2D6): 6.6%
inhibition at 20 µM (CYP3A4): -28.7%

O=C(O)CCc1nnc(C(=O)Nc2cccc(-c3ccc(F)cc3)c2)s1
EC50 [1]: 1.28 µM
EC50 [10]: > 10 µM
EC50 [11]: > 10 µM
EC50 [12]: > 10 µM
half-life at 1 µM [2]: > 4 h
fraction unbound at 5 h, 1 µM [3]: 0.059
half-life at 2 µM [4]: 3.48 h
logD [5]: 0.96
microsomal CLint at 2 µM [6]: 8 µL/min/mg
inhibition at 4 h, 20 µM (hERG (KCNH2) [7]): -1%
inhibition at 4 h, 5 µM (hERG (KCNH2) [8]): -1%
inhibition at 4 h, 1 µM (hERG (KCNH2) [9]): -6%
inhibition at 20 µM (CYP1A2): 47.2%
inhibition at 20 µM (CYP2C9): -1.9%
inhibition at 20 µM (CYP2C19): 25.2%
inhibition at 20 µM (CYP2D6): 11.8%
inhibition at 20 µM (CYP3A4): -5.1%

Cc1cccc(-c2cccc(NC(=O)c3nnc(CCC(=O)O)s3)c2)c1
EC50 [1]: 0.76 µM
EC50 [10]: > 10 µM
EC50 [11]: > 10 µM
EC50 [12]: > 10 µM
half-life at 1 µM [2]: > 4 h
fraction unbound at 5 h, 1 µM [3]: 0.076
half-life at 2 µM [4]: 1.29 h
logD [5]: 1.28
microsomal CLint at 2 µM [6]: 21.6 µL/min/mg
inhibition at 4 h, 20 µM (hERG (KCNH2) [7]): 22%
inhibition at 4 h, 5 µM (hERG (KCNH2) [8]): 2%
inhibition at 4 h, 1 µM (hERG (KCNH2) [9]): 8%
inhibition at 20 µM (CYP1A2): 94.3%
inhibition at 20 µM (CYP2C9): 9.8%
inhibition at 20 µM (CYP2C19): 37.2%
inhibition at 20 µM (CYP2D6): 1.8%
inhibition at 20 µM (CYP3A4): 12.3%
